Measurements: ChEMBL document CHEMBL2407008, “Synthesis and biological evaluation of a new series of highly functionalized 7'-homo-anhydrovinblastine derivatives” (J Med Chem, 2013)
Active and inactive are the calls of the source. No cut-off for these calls is given here.

Legend:
[1] = test system: HUVEC; experiment: Cytotoxicity against HUVEC after 72 hrs by resazurin assay; assay type: cell-based; conditions: Homo sapiens
Procedure, shortened: (§1)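 Cells were seeded at 2.5 × 10^3/well, cultured 24 h, then given compound in DMSO (<0.1%) at several concentrations for 72 h. Media: RPMI 1640/10% FCS for K562 and HCT116; DMEM/10% FCS for U87-MG; EGM2 with growth factors and 2% FCS for HUVEC. Resazurin was added for 1.5 h and fluorescence read (ex 560/em 590 nm). IC50 is the 50% fluorescence drop versus untreated cells. Run in triplicate.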

[2] = Cytotoxicity against human U87MG cells after 72 hrs by resazurin assay; assay type: functional, cell-based, U-87MG ATCC; conditions: U-87 MG; procedure, shortened: as §1
[3] = test system: K562; experiment: Cytotoxicity against human K562 cells after 72 hrs by resazurin assay; assay type: functional, cell-based; conditions: K562, 72 h; procedure, shortened: as §1
[4] = test system: HCT-116; experiment: Cytotoxicity against human HCT116 cells after 72 hrs by resazurin assay; assay type: functional, cell-based; conditions: HCT-116, 72 h; procedure, shortened: as §1
[5] = Inhibition of sheep brain tubulin polymerization by UV spectrophotometric analysis; set-up: species or system Ovis aries
Procedure, shortened: (§2)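 Sheep brain tubulin was mixed with compound in DMSO at 0 °C, then warmed to 37 °C. Assembly was followed as optical density at 350 nm. Maximum assembly rate was compared with a drug-free sample, and IC50 was derived from several concentrations. Vinorelbine IC50 was measured the same day on the same tubulin preparation.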

[6] = species: Ovis aries; experiment: Ratio of compound IC50 to vinorelbine IC50 for sheep brain tubulin polymerization; procedure, shortened: as §2
[7] = Cell cycle arrest in human U87MG cells assessed as accumulation at G2/M phase at >50 nM after 24 hrs by propidium iodide staining-based flow cytometric analysis; assay type: functional; conditions: U-87MG ATCC
Procedure, shortened: (§3)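 U87-MG glioblastoma cells grown in DMEM with 10% FCS and L-glutamine, 37 °C, 5% CO2. Exponentially growing cells were treated for 24 h at two concentrations, or with DMSO. Cells were harvested, dissociated, PBS-washed, fixed in cold 70% ethanol and kept at −20 °C overnight. Staining used propidium iodide with RNase for 30 min, followed by flow-cytometric cell-cycle profiling.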

[8] = test system: K562; experiment: Cell cycle arrest in human K562 cells assessed as accumulation at G2/M phase at >50 nM after 24 hrs by propidium iodide staining-based flow cytometric analysis; assay type: functional
Procedure, shortened: (§4)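 K562 cells grown in RPMI 1640 with 10% FCS and 1% glutamine, 37 °C, 5% CO2. Exponentially growing cells were exposed for 24 h to compound at two concentrations, or to DMSO. Cells were then harvested, PBS-washed, fixed in cold 70% ethanol (30 min, +4 °C) and held at −20 °C overnight. DNA was stained with propidium iodide plus RNase for 30 min, and the profile was read by flow cytometry.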

[9] = Cell cycle arrest in human U87MG cells assessed as accumulation at G2/M phase at 50 nM after 24 hrs by propidium iodide staining-based flow cytometric analysis; assay type: functional; conditions: U-87MG ATCC; procedure, shortened: as §3
[10] = test system: K562; experiment: Cell cycle arrest in human K562 cells assessed as accumulation at G2/M phase at 50 nM after 24 hrs by propidium iodide staining-based flow cytometric analysis; assay type: functional; procedure, shortened: as §4
[11] = Cell cycle arrest in human U87MG cells assessed as accumulation at G2/M phase at >5 nM after 24 hrs by propidium iodide staining-based flow cytometric analysis; assay type: functional; conditions: U-87MG ATCC; procedure, shortened: as §3
[12] = test system: K562; experiment: Cell cycle arrest in human K562 cells assessed as accumulation at G2/M phase at >10 nM after 24 hrs by propidium iodide staining-based flow cytometric analysis; assay type: functional; procedure, shortened: as §4
[13] = Cell cycle arrest in human U87MG cells assessed as accumulation at G2/M phase at 5 nM after 24 hrs by propidium iodide staining-based flow cytometric analysis; assay type: functional; conditions: U-87MG ATCC; procedure, shortened: as §3
[14] = test system: K562; experiment: Cell cycle arrest in human K562 cells assessed as accumulation at G2/M phase at 10 nM after 24 hrs by propidium iodide staining-based flow cytometric analysis; assay type: functional; procedure, shortened: as §4

| Structure (SMILES) | IC50 [1] | IC50 [2] | IC50 [3] | IC50 [4] | IC50 [5] | also measured |
| --- | --- | --- | --- | --- | --- | --- |
| C=CCNC(=O)/C1=C(\C(=O)OC)Cc2c([nH]c3ccccc23)[C@@](C(=O)OC)(c2cc3c(cc2OC)N(C)[C@H]2[C@@](O)(C(=O)OC)[C@H](OC(C)=O)[C@]4(CC)C=CCN5CC[C@]32[C@@H]54)C[C@@H]2C=C(CC)CN1C2 | 2000 nM | 3000 nM | 1000 nM | 1800 nM | 3700 nM | – |
| CC[C@]1(O)C[C@@H]2CN(CCc3c([nH]c4ccccc34)[C@@](C(=O)OC)(c3cc4c(cc3OC)N(C)[C@H]3[C@@](O)(C(=O)OC)[C@H](OC(C)=O)[C@]5(CC)C=CCN6CC[C@]43[C@@H]65)C2)C1 [VINBLASTINE] | 0.8 nM | 1 nM | 7 nM | 3.5 nM | 2100 nM | – |
| CCC1=C[C@@H]2CN(C1)/C(C(=O)NC(C)(C)C)=C(/C(=O)OC)Cc1c([nH]c3ccccc13)[C@@](C(=O)OC)(c1cc3c(cc1OC)N(C)[C@H]1[C@@](O)(C(=O)OC)[C@H](OC(C)=O)[C@]4(CC)C=CCN5CC[C@]31[C@@H]54)C2 | 25 nM | 25 nM | 50 nM | 60 nM | 10400 nM | – |
| CCC1=C[C@@H]2CN(/C=C(/C(=O)OCc3ccccc3)Cc3c([nH]c4ccccc34)[C@@](C(=O)OC)(c3cc4c(cc3OC)N(C)[C@H]3[C@@](O)(C(=O)OC)[C@H](OC(C)=O)[C@]5(CC)C=CCN6CC[C@]43[C@@H]65)C2)C1 | – | – | – | – | > 100000 nM | – |
| CCC1=C[C@@H]2CN(C1)C[C@H](C(=O)OCc1ccccc1)Cc1c([nH]c3ccccc13)[C@@](C(=O)OC)(c1cc3c(cc1OC)N(C)[C@H]1[C@@](O)(C(=O)OC)[C@H](OC(C)=O)[C@]4(CC)C=CCN5CC[C@]31[C@@H]54)C2 | – | – | – | – | > 100000 nM | – |
| CCC1=C[C@@H]2CN(C1)/C(C(=O)NC(C)C)=C(/C(=O)OC)Cc1c([nH]c3ccccc13)[C@@](C(=O)OC)(c1cc3c(cc1OC)N(C)[C@H]1[C@@](O)(C(=O)OC)[C@H](OC(C)=O)[C@]4(CC)C=CCN5CC[C@]31[C@@H]54)C2 | 700 nM | 350 nM | 1500 nM | 2500 nM | 1600 nM | Ratio IC50 [6]: 2 |
| CCC1=C[C@@H]2CN(C1)C[C@H](C(=O)OC)Cc1c([nH]c3ccccc13)[C@@](C(=O)OC)(c1cc3c(cc1OC)N(C)[C@H]1[C@@](O)(C(=O)OC)[C@H](OC(C)=O)[C@]4(CC)C=CCN5CC[C@]31[C@@H]54)C2 | 8 nM | 7 nM | 15 nM | 18 nM | 2500 nM | Activity [7]: Active; Activity [8]: Active; Activity [9]: Active; Activity [10]: Active |
| CCC1=C[C@@H]2CN(C1)[C@H](C(=O)NC(C)C)[C@H](C(=O)OC)Cc1c([nH]c3ccccc13)[C@@](C(=O)OC)(c1cc3c(cc1OC)N(C)[C@H]1[C@@](O)(C(=O)OC)[C@H](OC(C)=O)[C@]4(CC)C=CCN5CC[C@]31[C@@H]54)C2 | 150 nM | 20 nM | 60 nM | 100 nM | 500 nM | Ratio IC50 [6]: 0.6 |
| CCOC(=O)/C1=C/N2CC(CC)=C[C@H](C2)C[C@](C(=O)OC)(c2cc3c(cc2OC)N(C)[C@H]2[C@@](O)(C(=O)OC)[C@H](OC(C)=O)[C@]4(CC)C=CCN5CC[C@]32[C@@H]54)c2[nH]c3ccccc3c2C1 | – | – | – | – | > 100000 nM | – |
| CCC1=C[C@@H]2CN(C1)/C(C(=O)OC)=C(/C(=O)OC)Cc1c([nH]c3ccccc13)[C@@](C(=O)OC)(c1cc3c(cc1OC)N(C)[C@H]1[C@@](O)(C(=O)OC)[C@H](OC(C)=O)[C@]4(CC)C=CCN5CC[C@]31[C@@H]54)C2 | 100 nM | 700 nM | 1000 nM | 500 nM | 6000 nM | – |
| CCC1=C[C@@H]2CN(C1)[C@H](C(=O)NCc1ccccc1)[C@H](C(=O)OC)Cc1c([nH]c3ccccc13)[C@@](C(=O)OC)(c1cc3c(cc1OC)N(C)[C@H]1[C@@](O)(C(=O)OC)[C@H](OC(C)=O)[C@]4(CC)C=CCN5CC[C@]31[C@@H]54)C2 | 60 nM | 70 nM | 75 nM | 200 nM | 2700 nM | – |
| CCC1=C[C@@H]2CN(C1)Cc1c([nH]c3ccccc13)[C@@](C(=O)OC)(c1cc3c(cc1OC)N(C)[C@H]1[C@@](O)(C(=O)OC)[C@H](OC(C)=O)[C@]4(CC)C=CCN5CC[C@]31[C@@H]54)C2 [VINORELBINE] | 2 nM | 2 nM | 20 nM | 35 nM | 700 nM | – |
| C=CCNC(=O)[C@@H]1[C@H](C(=O)OC)Cc2c([nH]c3ccccc23)[C@@](C(=O)OC)(c2cc3c(cc2OC)N(C)[C@H]2[C@@](O)(C(=O)OC)[C@H](OC(C)=O)[C@]4(CC)C=CCN5CC[C@]32[C@@H]54)C[C@@H]2C=C(CC)CN1C2 | 25 nM | 10 nM | 50 nM | 45 nM | 4900 nM | – |
| CCC1=C[C@@H]2CN(C1)/C(C(=O)NCc1ccccc1)=C(/C(=O)OC)Cc1c([nH]c3ccccc13)[C@@](C(=O)OC)(c1cc3c(cc1OC)N(C)[C@H]1[C@@](O)(C(=O)OC)[C@H](OC(C)=O)[C@]4(CC)C=CCN5CC[C@]31[C@@H]54)C2 | 40 nM | 10 nM | 80 nM | 250 nM | 10400 nM | – |
| CCC1=C[C@@H]2CN(/C=C(/C(=O)OC)Cc3c([nH]c4ccccc34)[C@@](C(=O)OC)(c3cc4c(cc3OC)N(C)[C@H]3[C@@](O)(C(=O)OC)[C@H](OC(C)=O)[C@]5(CC)C=CCN6CC[C@]43[C@@H]65)C2)C1 | 250 nM | 700 nM | 500 nM | 500 nM | 18000 nM | – |
| CCC1=C[C@@H]2CN(C1)[C@H](C(=O)NC(C)(C)C)[C@H](C(=O)OC)Cc1c([nH]c3ccccc13)[C@@](C(=O)OC)(c1cc3c(cc1OC)N(C)[C@H]1[C@@](O)(C(=O)OC)[C@H](OC(C)=O)[C@]4(CC)C=CCN5CC[C@]31[C@@H]54)C2 | 70 nM | 80 nM | 250 nM | 300 nM | 1100 nM | Ratio IC50 [6]: 1.7 |
| CCOC(=O)[C@@H]1Cc2c([nH]c3ccccc23)[C@@](C(=O)OC)(c2cc3c(cc2OC)N(C)[C@H]2[C@@](O)(C(=O)OC)[C@H](OC(C)=O)[C@]4(CC)C=CCN5CC[C@]32[C@@H]54)C[C@@H]2C=C(CC)CN(C2)C1 | – | – | – | – | > 100000 nM | – |
| CCC1=C[C@@H]2CN(C1)[C@H](C(=O)OC)[C@H](C(=O)OC)Cc1c([nH]c3ccccc13)[C@@](C(=O)OC)(c1cc3c(cc1OC)N(C)[C@H]1[C@@](O)(C(=O)OC)[C@H](OC(C)=O)[C@]4(CC)C=CCN5CC[C@]31[C@@H]54)C2 | 2.5 nM | 1.5 nM | 5 nM | 6 nM | 8600 nM | Activity [11]: Active; Activity [12]: Active; Activity [13]: Active; Activity [14]: Active |
